# Reference: ChEMBL document CHEMBL5236602, “Synthesis and Characterization of NUC-7738, an Aryloxy Phosphoramidate of 3'-Deoxyadenosine, as a Potential Anticancer Agent” (J Med Chem, 2022)
# Active and inactive are the calls of the source. The rule behind the calls is not given here.
# Legend:
# KG-1 [1] = experiment: Cytotoxicity against human KG-1 cells assessed as maximum cell growth inhibition incubated for 72 hrs by MTS assay relative to control; assay type: functional
# How it was run: (§1)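 Cells from the 20-line panel were seeded the day before dosing, then exposed to compound for 72 h. MTS was added, followed by 4 h at 37 °C, and absorbance was read. Nine serial 3.16-fold dilutions were tested, top 198 μM, in duplicate. MI% is the maximum inhibitory effect across the tested concentration range.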
# [2] = Prodrug conversion in human CCRF-CEM cells assessed as fold increase in 3'-dATP level at 50 uM incubated for 2 hrs by LC-MS/MS analysis relative to 3'-Deoxyadenosine; assay type: ADME, cell-based
# [3] = Prodrug conversion in human RL cells assessed as fold increase in 3'-dATP level at 50 uM incubated for 2 hrs by LC-MS/MS analysis relative to 3'-Deoxyadenosine; assay type: ADME, cell-based
# [4] = Prodrug conversion in human K562 cells assessed as fold increase in 3'-dATP level at 50 uM incubated for 2 hrs by LC-MS/MS analysis relative to 3'-Deoxyadenosine; assay type: ADME, cell-based; conditions: k562, 2 h
# [5] = Prodrug conversion in human HL-60 cells assessed as fold increase in 3'-dATP level at 50 uM incubated for 2 hrs by LC-MS/MS analysis relative to 3'-Deoxyadenosine; assay type: ADME, cell-based; conditions: hl-60, 2 h
# MV4-11 = experiment: Cytotoxicity against human MV4-11 cells assessed as maximum cell growth inhibition incubated for 72 hrs by MTS assay relative to control; assay type: functional; how it was run: as §1
# Adenosine deaminase [6] = biological target: T1, Adenosine deaminase (Bos taurus, UniProt P56658); experiment: Metabolic stability assessed as bovine recombinant adenosine deaminase-mediated 3'-deoxyinosine metabolite formation by measuring shift in maximum absorption at 62.5 uM measured upto 2 hrs by UV absorption spectra based analysis; assay type: ADME; conditions: cattle
# RL [7] = experiment: Potency index, ratio of 3'-Deoxyadenosine LC50 to test compound LC50 for cytotoxicity against human RL cells assessed as cell death incubated for 72 hrs by MTS assay; assay type: functional
# [8] = Prodrug activation assessed as Saccharomyces cerevisiae carboxypeptidase Y-mediated (2R)-2-(((((2S,4R,5R)-5-(6-amino-9H-purin-9-yl)-4-hydroxytetrahydrofuran-2-yl)methoxy)(hydroxy)phosphoryl)amino)propanoic acid formation at 5 mg measured over 1 hr by 31P-NMR analysis
# How it was run: (§2)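 Prodrug (5 mg) in acetone-d6 with trizma buffer pH 7.6, with a t = 0 31P NMR (202 MHz) reference taken first. Carboxypeptidase Y stock (50 units/mL in trizma pH 7.6) added. 31P NMR spectra recorded over time to follow intermediate and aminoacyl phosphoramidate signals.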
# [9] = Drug concentration in mouse plasma at 20 uM measured after 30 sec by UPLC-MS/MS analysis; assay type: ADME, cell-free
# K562 [10] = experiment: Potency index, ratio of 3'-Deoxyadenosine LC50 to test compound LC50 for cytotoxicity against human K562 cells assessed as cell death incubated for 72 hrs by MTS assay; assay type: functional
# [11] = Prodrug activation assessed as Saccharomyces cerevisiae carboxypeptidase Y-mediated (2R)-2-(((((2S,4R,5R)-5-(6-amino-9H-purin-9-yl)-4-hydroxytetrahydrofuran-2-yl)methoxy)(phenoxy)phosphoryl)amino)propanoic acid formation at 5 mg measured for 4 mins by 31P-NMR analysis; how it was run: as §2
# HL-60 [12] = experiment: Potency index, ratio of 3'-Deoxyadenosine LC50 to test compound LC50 for cytotoxicity against human HL-60 cells assessed as cell death incubated for 72 hrs by MTS assay; assay type: functional
# [13] = Drug concentration in human plasma at 20 uM measured after 30 sec by UPLC-MS/MS analysis; assay type: ADME, cell-free
# [14] = Stability in human plasma assessed as reduction in parent compound concentration at 20 uM incubated for 4 hrs in presence of adenosine deaminase inhibitor, EHNA by UPLC-MS/MS analysis; assay type: ADME, cell-free
# Jurkat = experiment: Potency index, ratio of 3'-Deoxyadenosine LC50 to test compound LC50 for cytotoxicity against human Jurkat cells assessed as cell death incubated for 72 hrs by MTS assay; assay type: functional
# RL [15] = experiment: Cytotoxicity against deoxynucleotidyl transferase-negative human RL cells assessed as cell death preincubated with adenosine deaminase inhibitor, EHNA for 5 mins followed by compound addition and […]; assay type: functional, cell-based
# CCRF-CEM [16] = experiment: Cytotoxicity against deoxynucleotidyl transferase-positive human CCRF-CEM cells assessed as cell death preincubated with adenosine deaminase inhibitor, EHNA for 5 mins followed by compound addition and […]; assay type: functional, cell-based
# CCRF-CEM [17] = experiment: Potency index, ratio of 3'-Deoxyadenosine LC50 to test compound LC50 for cytotoxicity against human CCRF-CEM cells assessed as cell death incubated for 72 hrs by MTS assay; assay type: functional
# RL [18] = experiment: Cytotoxicity against deoxynucleotidyl transferase-negative human RL cells assessed as cell death preincubated with adenosine kinase inhibitor, A-134974 for 5 mins followed by compound addition and […]; assay type: functional, cell-based
# [19] = Stability in human plasma assessed as reduction in parent compound concentration at 20 uM measured upto 4 hrs by UPLC-MS/MS analysis; assay type: ADME, cell-free
# Leukemic stem cell [20] = experiment: Cytotoxicity against human leukemic stem cells (Lin-/CD34+/CD38-/CD123+) in myeloid leukemia cell line KG-1a assessed as reduction in LSC population at >1 uM incubated for 72 hrs
# Leukemic stem cell [21] = experiment: Cytotoxicity against human leukemic stem cells (Lin-/CD34+/CD38-/CD123+) in myeloid leukemia cell line KG-1a assessed as preferential cell killing incubated for 72 hrs
# [22] = Drug metabolism in mouse plasma assessed as metabolite formation by measuring reduction in parent compound concentration at 20 uM incubated for 24 hrs in presence of adenosine deaminase inhibitor, EHNA by UPLC/MS/MS analysis; assay type: ADME, cell-free
# MCF7 [23] = experiment: Cytotoxicity against human MCF7 cells assessed as cell death incubated for 72 hrs by MTS assay; assay type: functional; conditions: read-out: LC50 (the source's name)
# How it was run: (§3)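 Contracted MTS assay. Cells seeded the day before treatment and exposed 72 h to nine serial concentrations (3.16-fold steps, top 198 μM), tested in duplicate. MTS added, then 4 h at 37 °C and absorbance read. LC50 is the concentration killing 50% of cells. MI% is the maximum inhibition over the tested range.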
# K562 [24] = experiment: Cytotoxicity against human K562 cells assessed as maximum cell growth inhibition incubated for 72 hrs by MTS assay relative to control; assay type: functional; how it was run: as §1
# HepG2 [25] = experiment: Cytotoxicity against human HepG2 cells assessed as maximum cell growth inhibition incubated for 72 hrs by MTS assay relative to control; assay type: functional; how it was run: as §1
# HL-60 [26] = experiment: Cytotoxicity against human HL-60 cells assessed as cell death incubated for 72 hrs by MTS assay; assay type: functional; conditions: read-out: LC50 (the source's name); how it was run: as §3
# K562 [27] = experiment: Cytotoxicity against human K562 cells assessed as cell death incubated for 72 hrs by MTS assay; assay type: functional; conditions: read-out: LC50 (the source's name); how it was run: as §3
# MOLT-4 [28] = experiment: Cytotoxicity against human MOLT-4 cells assessed as cell death incubated for 72 hrs by MTS assay; assay type: functional; conditions: read-out: LC50 (the source's name); how it was run: as §3
# HepG2 [29] = experiment: Cytotoxicity against human HepG2 cells assessed as cell death incubated for 72 hrs by MTS assay; assay type: functional; conditions: read-out: LC50 (the source's name); how it was run: as §3
# MCF7 [30] = experiment: Cytotoxicity against human MCF7 cells assessed as maximum cell growth inhibition incubated for 72 hrs by MTS assay relative to control; assay type: functional; how it was run: as §1
# KG-1 [31] = experiment: Cytotoxicity against human KG-1 cells assessed as cell death incubated for 72 hrs by MTS assay; assay type: functional; how it was run: as §3
# MOLT-4 [32] = experiment: Cytotoxicity against human MOLT-4 cells assessed as maximum cell growth inhibition incubated for 72 hrs by MTS assay relative to control; assay type: functional; how it was run: as §1
# CCRF-CEM [33] = experiment: Cytotoxicity against human CCRF-CEM cells assessed as maximum cell growth inhibition incubated for 72 hrs by MTS assay relative to control; assay type: functional; how it was run: as §1
# HL-60 [34] = experiment: Cytotoxicity against human HL-60 cells assessed as maximum cell growth inhibition incubated for 72 hrs by MTS assay relative to control; assay type: functional; how it was run: as §1
# CCRF-CEM [35] = experiment: Cytotoxicity against human CCRF-CEM cells assessed as cell death incubated for 72 hrs by MTS assay; assay type: functional; conditions: read-out: LC50 (the source's name); how it was run: as §3
# Adenosine deaminase [36] = biological target: T1, Adenosine deaminase; experiment: Metabolic stability assessed as bovine recombinant adenosine deaminase-mediated 3'-deoxyinosine metabolite formation by measuring shift in maximum absorption at 62.5 uM measured after 2 mins by UV absorption spectra based analysis; assay type: ADME; conditions: cattle
# How it was run: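 Bovine recombinant ADA suspension was diluted in phosphate buffer, pH 7.4, and filtered at 0.2 μm. Substrate at 62.5 μM was added to 17 μL of the ADA solution. UV spectra were scanned at 220–350 nm, 2 nm resolution, every 0.1 min for 10 min to 12 h, with an ADA-only blank subtracted. The read-out is the shift of the 265 nm maximum.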
# [37] = Stability in human plasma assessed as reduction in parent compound concentration at 20 uM measured after 4 hrs by UPLC-MS/MS analysis; assay type: ADME, cell-free
# How it was run: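 Human plasma, with or without 1 μM EHNA as ADA inhibitor, was spiked with 20 μM compound at 37 °C/5% CO2. Samples were quenched in methanol, 1:3 sample:methanol, kept 30 min on ice and centrifuged. The supernatant was dried, reconstituted in 10% acetonitrile and quantified by UPLC-MS/MS over time.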
# T1 sequence (P56658 whole entry): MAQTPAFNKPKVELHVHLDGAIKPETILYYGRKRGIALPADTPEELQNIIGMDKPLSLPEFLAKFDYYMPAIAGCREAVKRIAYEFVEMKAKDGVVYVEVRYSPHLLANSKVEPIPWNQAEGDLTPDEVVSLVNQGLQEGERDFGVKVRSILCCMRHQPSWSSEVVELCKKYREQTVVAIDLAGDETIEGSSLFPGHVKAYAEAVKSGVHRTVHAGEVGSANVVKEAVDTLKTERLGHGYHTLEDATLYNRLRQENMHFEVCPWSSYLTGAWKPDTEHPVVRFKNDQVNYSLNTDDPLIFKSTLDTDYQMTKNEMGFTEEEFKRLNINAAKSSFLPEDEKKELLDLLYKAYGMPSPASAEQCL
smiles,measurement,setting,value
CCOC(=O)CCc1ccccc1OP(=O)(N[C@@H](C)C(=O)OCc1ccccc1)OC[C@@H]1C[C@@H](O)[C@H](n2cnc3c(N)ncnc32)O1 (some centres not stated),Imax,KG-1 [1],69%
same,fold change (FC),[2],2
same,fold change (FC),[3],2
same,fold change (FC),[4],2
same,fold change (FC),[5],2
C[C@H](N[P@](=O)(OC[C@@H]1C[C@@H](O)[C@H](n2cnc3c(N)ncnc32)O1)Oc1ccccc1)C(=O)OCc1ccccc1,Imax,MV4-11,100%
C[C@H](N[P@@](=O)(OC[C@@H]1C[C@@H](O)[C@H](n2cnc3c(N)ncnc32)O1)Oc1ccccc1)C(=O)OCc1ccccc1,Imax,KG-1 [1],90%
C[C@H](NP(=O)(OC[C@@H]1C[C@@H](O)[C@H](n2cnc3c(N)ncnc32)O1)Oc1ccccc1)C(=O)OCc1ccccc1 (some centres not stated) [FOSDESDENOSINE SIPALABENAMIDE],Stability,Adenosine deaminase [6],Stable
same,RatioLC50,RL [7],3
same,Drug metabolism,[8],Metabolite_Detected
same,"concentration at 0.5 min, 20 µM",[9],0.0005 µg/mL
same,RatioLC50,K562 [10],3
same,fold change (FC),[2],3
same,Drug metabolism,[11],Metabolite_Detected
same,RatioLC50,HL-60 [12],3
same,"concentration at 0.5 min, 20 µM",[13],10 µg/mL
same,Stability,[14],Stable
same,RatioLC50,Jurkat,200
same,Activity,RL [15],Active
same,Activity,CCRF-CEM [16],Active
same,fold change (FC),[3],3
same,fold change (FC),[4],3
same,RatioLC50,CCRF-CEM [17],3
same,Activity,RL [18],Active
same,Stability,[19],Stable
same,Activity,Leukemic stem cell [20],Active
same,fold change (FC),[5],3
same,Activity,Leukemic stem cell [21],Active
same,Drug metabolism,[22],Metabolite_Detected
CC(=O)O[C@H]1C(=O)[C@@]2(C)[C@H]([C@H](OC(=O)c3ccccc3)[C@]3(O)C[C@H](OC(=O)[C@H](O)[C@@H](NC(=O)c4ccccc4)c4ccccc4)C(C)=C1C3(C)C)[C@]1(OC(C)=O)CO[C@@H]1C[C@@H]2O [PACLITAXEL],Imax,KG-1 [1],89%
Nc1ncnc2c1ncn2[C@@H]1O[C@H](COP(=O)(NCC(=O)OCc2ccccc2)Oc2ccccc2)C[C@H]1O (some centres not stated),CC50,MCF7 [23],15.5 µM
same,Imax,KG-1 [1],65%
same,Imax,K562 [24],92%
same,Imax,HepG2 [25],59%
same,CC50,HL-60 [26],45.2 µM
same,CC50,K562 [27],15.4 µM
same,CC50,MOLT-4 [28],3.55 µM
same,CC50,HepG2 [29],142 µM
same,Imax,MCF7 [30],87%
same,LC50,KG-1 [31],136.56 µM
same,Imax,MOLT-4 [32],93%
same,Imax,CCRF-CEM [33],94%
same,Imax,HL-60 [34],82%
same,CC50,CCRF-CEM [35],14.9 µM
Nc1ncnc2c1ncn2[C@@H]1O[C@H](CO)C[C@H]1O [CORDYCEPIN],Stability,Adenosine deaminase [36],Unstable
same,Stability,[37],Unstable
same,Activity,Leukemic stem cell [20],Active
